Bounds are passed on as bounds.

The values that follow come from ChEMBL document CHEMBL3272249, “Esters of N-tert-butylarterenol. Long-acting new bronchodilators with reduced cardiac effects” (J Med Chem, 1976).

Series [1] has as its system Canis familiaris. The experiment in a line: Bronchodilator activity in dog assessed as degree of inhibition of carbachol or histamine-induced bronchoconstriction at 70 to 280 mg/kg, id relative to control. The format is functional, Canis lupus familiaris. Particulars: dose mg/kg 70-280; route intraduodenal. The essentials:
(§1)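 Anesthetized dogs, trachea cannulated with a nonbreathing valve. Bronchoconstriction induced by iv carbachol (2–4 μg/kg) or histamine diphosphate (20–50 μg/kg) in separate animals, and airway pressure recorded by transducer. Drug stocks were made fresh in distilled water, diluted in saline and kept on ice. Read-out was percent inhibition of control constriction, averaged over at least three dogs per dose at the higher dose. Carbachol and histamine data were combined.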

Series [2] deals with Canis familiaris. The experiment in a line: Cardiotoxicity in spontaneously respiring dog assessed as time of increase in heart rate at 70 to 280 mg/kg, id relative to control. The format is toxicity, organism-based, Canis lupus familiaris. On the set-up: dose 70-280 mg/kg, route intraduodenal. Particulars: in vivo, other. The essentials:
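Anesthetized, spontaneously respiring dogs. Heart rate monitored by lead II EKG, with blood pressure taken from the right femoral artery by pressure transducer and recorded on a polygraph. Drug stocks made fresh in distilled water, diluted in physiological saline and kept on ice. Dosing was iv, id or it as listed. The duration of the heart-rate increase was recorded in h, with more than 4 dogs per dose.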

The test system of series [3] is Canis familiaris. The experiment in a line: Cardiotoxicity in spontaneously respiring dog assessed as degree of increase in heart rate at 35 to 140 mg/kg, iv relative to control. The format is toxicity, organism-based, Canis lupus familiaris. Particulars: in vivo. Set-up: dose 35-140 mg/kg, route intravenous. The essentials:
(§2)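 Anesthetized, spontaneously respiring dogs. Heart rate was taken from a lead II EKG, and blood pressure from the right femoral artery by transducer. The increase in heart rate (beats/min) was scored on a graded scale with more than 4 dogs per dose, and its duration was recorded. Drugs were dissolved fresh in distilled water, diluted in physiological saline and kept on ice.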

In series [4] the test system is Canis familiaris. The experiment in a line: Bronchodilator activity in dog assessed as degree of inhibition of carbachol or histamine-induced bronchoconstriction at 35 to 140 mg/kg, iv relative to control. The conditions noted are these: dose mg/kg 35-140. The format is functional, Canis lupus familiaris. The essentials:
as §1

For series [5], the system named is Canis familiaris. The experiment in a line: Cardiotoxicity in spontaneously respiring dog assessed as time of increase in heart rate at 540 to 1080 mg/kg, it relative to control. Particulars: in vivo.
The test system of series [6] is Canis familiaris. The experiment in a line: Cardiotoxicity in spontaneously respiring dog assessed as time of increase in heart rate at 35 to 140 mg/kg, iv relative to control. It is filed as toxicity, organism-based, Canis lupus familiaris. Particulars: in vivo. Set-up: dose 35-140 mg/kg, route intravenous. The essentials:
as §2

Series [7] concerns Canis familiaris. The experiment in a line: Cardiotoxicity in spontaneously respiring dog assessed as degree of increase in heart rate at 70 to 280 mg/kg, id relative to control. It is filed as toxicity, organism-based, Canis lupus familiaris. Set-up: dose 70-280 mg/kg, route intraduodenal. The conditions noted are these: in vivo, other. The essentials: as §2
Series [8] relates to Canis familiaris. The experiment in a line: Bronchodilator activity in dog assessed as degree of inhibition of carbachol or histamine-induced bronchoconstriction at 540 to 1080 mg/kg, it relative to control. The format is functional, Canis lupus familiaris. Particulars: dose mg/kg 540-1080; route endotracheal. The essentials:
as §1

The subject of series [9] is Canis familiaris. The experiment in a line: Bronchodilator activity in dog assessed as time of inhibition of carbachol or histamine-induced bronchoconstriction at 35 to 140 mg/kg, iv relative to control. Particulars: dose mg/kg 35-140. It is filed as functional, Canis lupus familiaris. The essentials: (§3)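 Dog airway model: anesthetized, cannulated via a nonbreathing valve, with airway pressure changes recorded after iv carbachol (2–4 μg/kg) or histamine diphosphate (20–50 μg/kg) challenge, each agonist in different animals. Compounds were given iv, intraduodenally or intratracheally from fresh aqueous stocks diluted in saline. Duration (h) of inhibition of induced bronchoconstriction was followed, and the two agonist datasets were pooled.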

Series [10] relates to Canis familiaris. The experiment in a line: Bronchodilator activity in dog assessed as time of inhibition of carbachol or histamine-induced bronchoconstriction at 540 to 1080 mg/kg, it relative to control. The format is functional, Canis lupus familiaris. Particulars: dose mg/kg 540-1080; route endotracheal. The essentials: (§4)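 Anesthetized dogs with an airway cannula and a nonbreathing valve. Bronchoconstriction was induced by iv carbachol (2–4 μg/kg) or histamine diphosphate (20–50 μg/kg) and read as change in airway pressure by transducer. Each compound was tested against both agonists in different dogs, and the results were combined and averaged. Effect is % inhibition of control constriction, with at least three dogs per dose. Drugs were dissolved fresh in distilled water, diluted in saline and kept on ice.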

The subject of series [11] is Canis familiaris. The experiment in a line: Bronchodilator activity in dog assessed as time of inhibition of carbachol or histamine-induced bronchoconstriction at 70 to 280 mg/kg, id relative to control. It is filed as functional, Canis lupus familiaris. Particulars: dose mg/kg 70-280; route intraduodenal. The essentials: as §4
For series [12], the system named is Canis familiaris. The experiment in a line: Cardiotoxicity in spontaneously respiring dog assessed as degree of increase in heart rate at 540 to 1080 mg/kg, intratracheal relative to control. The conditions noted are these: in vivo.
Series [13] deals with Canis familiaris. The experiment in a line: Bronchodilator activity in dog assessed as degree of inhibition of carbachol or histamine-induced bronchoconstriction at 590 to 1180 mg/kg, it relative to control. The conditions noted are these: dose mg/kg 590-1180; route endotracheal.
The subject of series [14] is Canis familiaris. The experiment in a line: Bronchodilator activity in dog assessed as time of inhibition of carbachol or histamine-induced bronchoconstriction at 590 to 1180 mg/kg, it relative to control. The conditions noted are these: dose mg/kg 590-1180; route endotracheal.
Series [15] concerns Canis familiaris. The experiment in a line: Bronchodilator activity in dog assessed as time of inhibition of carbachol or histamine-induced bronchoconstriction at 25 to 100 mg/kg, iv relative to control. Particulars: dose mg/kg 25-100. It is filed as functional, Canis lupus familiaris. The essentials: as §3
The test system of series [16] is Canis familiaris. The experiment in a line: Bronchodilator activity in dog assessed as degree of inhibition of carbachol or histamine-induced bronchoconstriction at 25 to 100 mg/kg, iv relative to control. The format is functional, Canis lupus familiaris. Particulars: dose mg/kg 25-100. The essentials:
as §1

For series [17], the system named is Canis familiaris. The experiment in a line: Bronchodilator activity in dog assessed as time of inhibition of carbachol or histamine-induced bronchoconstriction at 50 to 100 mg/kg, id relative to control. It is filed as functional, Canis lupus familiaris. The conditions noted are these: dose mg/kg 50-100; route intraduodenal. The essentials:
as §4

Series [18] deals with Canis familiaris. The experiment in a line: Cardiotoxicity in spontaneously respiring dog assessed as degree of increase in heart rate at 25 to 100 mg/kg, iv relative to control. The format is toxicity, organism-based, Canis lupus familiaris. The conditions noted are these: in vivo. On the set-up: dose 25-100 mg/kg, route intravenous. The essentials:
as §2

In series [19] the test system is Canis familiaris. The experiment in a line: Cardiotoxicity in spontaneously respiring dog assessed as time of increase in heart rate at 25 to 100 mg/kg, iv relative to control. It is filed as toxicity, organism-based, Canis lupus familiaris. Set-up: dose 25-100 mg/kg, route intravenous. The conditions noted are these: in vivo. The essentials:
as §2

Series [20] relates to Canis familiaris. The experiment in a line: Bronchodilator activity in dog assessed as degree of inhibition of carbachol or histamine-induced bronchoconstriction at 50 to 100 mg/kg, id relative to control. It is filed as functional, Canis lupus familiaris. The conditions noted are these: dose mg/kg 50-100; route intraduodenal. The essentials: as §1

Turning to `CS(=O)(=O)O.Cc1ccc(C(=O)Oc2ccc([C@@H](O)CNC(C)(C)C)cc2OC(=O)c2ccc(C)cc2)cc1`, the “inhibition (INH)” value in series [1] is over 70%; in series [4], over 70%; in [8] it was 45%. For the same compound, the Time in series [2] was 2 h; in series [5], under 1 h; in series [6] it was 2 h; in series [9], over 5 h; in [10] it was over 5 h; in [11] it was over 5 h. In addition, the Activity was found to be 20% in series [3], 20% in [7] and 5% in series [12].
Regarding `CS(=O)(=O)O.Cc1cc(C)cc(C(=O)Oc2ccc([C@@H](O)CNC(C)(C)C)cc2OC(=O)c2cc(C)cc(C)c2)c1`, the “inhibition (INH)” value in series [13] came out at 20%. Moreover, the Time in [14] is under 3 h.
On to `COc1ccc(C(=O)Oc2ccc([C@@H](O)CNC(C)(C)C)cc2OC(=O)c2ccc(OC)cc2)cc1.Cl`, for which the values for the Time in [15], in series [17] and in [19] were 1 h, under 3 h and under 2 h, respectively. Moreover, the “inhibition (INH)” value in series [16] and in [20] was 20% throughout. For the same compound, the Activity in series [18] is given as 20%.
